Results published in ChEMBL document CHEMBL1121756, “Structure-activity relationships of the cycloalkyl ring of phencyclidine” (J Med Chem, 1981).
Calls of active or inactive are those of the source. No cut-off for these calls is given here.

How the values were obtained:
Rattus norvegicus [1] = organism: Rattus norvegicus; assay: Relative potency in the rat discriminative stimulus assay, expressed as mg of PCP (= 1.0 mg of compound); assay type: functional
In short: (§1)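 Male Fischer-derived CDF rats trained to discriminate PCP (3.0 mg/kg ip, 30 min before session) from saline in a two-choice, discrete-trial avoidance task. In tests, generalization counted if the group averaged ≥90% of 20 trials on the PCP lever. Relative potency versus PCP derived by standard bioassay statistics.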

Rattus norvegicus [2] = organism: Rattus norvegicus; assay: Ability to displace 7.0 nM [3H]-PCP binding to rat brain homogenate relative to PCP
In short: (§2)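 Freshly prepared rat brain homogenate aliquots incubated 45 min at 4 °C with 7.0 nM [3H]PCP; bound radioligand measured by filtration. Displacement curve for each analogue fitted visually from a log-probit plot to give IC50. PCP run as standard in each assay, and each analogue's IC50 compared with it.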

Rattus norvegicus [3] = assay: Relative potency in the rat discriminative stimulus assay, expressed as mg of PCP (= 1.0 mg of compound); Did not generalize to PCP, Produced CNS depression at 56 mg/Kg; assay type: functional, organism-based
Rattus norvegicus [4] = organism: Rattus norvegicus; assay: Inhibitory concentration for [3H]PCP binding to rat brain homogenate relative to PCP; in short: as §2
Rattus norvegicus [5] = organism: Rattus norvegicus; assay: Ability to displace 7.0 nM [3H]PCP binding to rat brain homogenate relative to PCP (IC50= 270 nM); in short: as §2
Rattus norvegicus [6] = assay: Relative potency in the rat discriminative stimulus assay, expressed as mg of PCP (= 1.0 mg of compound); Did not generalize to PCP, No activity seen at doses of <=56 mg/Kg; assay type: functional, organism-based; in short: as §1
Rattus norvegicus [7] = assay: Relative potency in the rat discriminative stimulus assay, expressed as mg of PCP (= 1.0 mg of compound); Did not generalize to PCP, Tonic seizures was observed at 56 mg/Kg; assay type: functional, organism-based; in short: as §1

| SMILES | Relative potency (Rattus norvegicus [1]) | Relative potency (Rattus norvegicus [2]) | also measured |
| --- | --- | --- | --- |
| Cl.c1ccc(C2(N3CCCCC3)CCCC2)cc1 | 0.37 | 0.12 |  |
| c1ccc(CN2CCCCC2)cc1 |  | 0.02 | Relative potency (Rattus norvegicus [3]): inactive |
| Cl.c1ccc(C2(N3CCCCC3)CCC2)cc1 | 0.19 | 0.08 |  |
| Cl.c1ccc(C2(N3CCCCC3)CCCCC2)cc1 [PHENCYCLIDINE HYDROCHLORIDE] | 1 |  | IC50 (Rattus norvegicus [4]): 270 nM; Relative potency (Rattus norvegicus [5]): 1 |
| c1ccc(C2(N3CCCCC3)CC2)cc1 |  | 0.07 | Relative potency (Rattus norvegicus [6]): inactive |
| Cl.c1ccc(C2(N3CCCCC3)CCCCCC2)cc1 | 0.06 | 0.23 |  |
| c1ccc(C2(N3CCCCC3)CCCCCCC2)cc1 |  | 0.72 | Relative potency (Rattus norvegicus [7]): inactive |
